From ChEMBL document CHEMBL1140675, “Discovery of a novel class of benzazepinone Na(v)1.7 blockers: potential treatments for neuropathic pain” (Bioorg Med Chem Lett, 2007)

Experiments:
[1] = biological target: T1, Sodium channel protein type 9 subunit alpha (Homo sapiens, UniProt Q15858); test: Blockade of human Nav1.7 by FRET assay
Method in brief: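 Functional membrane-potential assay of channel block on human Nav1.7; read-out is FRET between two membrane-associated dyes; IC50 in nM.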

[2] = Plasma clearance in rat at 1.0 mg/kg, iv or 3.0 mg/kg, po; assay type: ADME, organism-based
hERG (KCNH2) = hERG (KCNH2) (Homo sapiens, UniProt Q12809); test: Displacement of [35S]-MK0499 from human ERG receptor expressed in HEK293 cells at 10 uM; assay type: cell-based; conditions: HEK293 cells expressing human ERG, probe [35S]-MK0499
Method in brief: (§1)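 Binding assay measuring displacement of radiolabelled ligand (35S-MK-0499 for hERG; 3H-diltiazem for Cav1.2); % inhibition at 10 µM test compound.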

[3] = Cmax in rat at 1.0 mg/kg, iv or 3.0 mg/kg, po; assay type: ADME, organism-based; conditions: in vivo
[4] = biological target: Cav1.2 (L-type calcium channel subunit alpha-1C) (Homo sapiens, UniProt Q13936); test: Displacement of [3H]diltiazem from human Cav1.2 expressed in HEK293 cells at 10 uM; assay type: cell-based; conditions: HEK293 cells expressing human Cav1.2, probe [3H]diltiazem; method in brief: as §1
[5] = Half life in rat at 1.0 mg/kg, iv or 3.0 mg/kg, po; assay type: ADME, organism-based; conditions: in vivo
[6] = Bioavailability in rat at 3.0 mg/kg, po; assay type: ADME, organism-based; conditions: in vivo
Rattus norvegicus [7] = test: Blockade of spontaneous neuronal firing in rat peripheral axotomy model at 2 mg/kg, iv after 10 mins; assay type: functional
Method in brief: (§2)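 Iv infusion given after baseline spontaneous firing frequency was established; firing frequency then recorded for 60 min post-dose, with % inhibition at 10, 30 and 60 min; n = 6.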

Rattus norvegicus [8] = test: Blockade of spontaneous neuronal firing in rat peripheral axotomy model at 2 mg/kg, iv after 30 mins; assay type: functional; conditions: 0.5 h; method in brief: as §2
[9] = Plasma clearance in dog at 0.38 mg/kg, iv or 1.5 mg/kg, po; assay type: ADME, organism-based, Canis lupus familiaris
[10] = biological target: Voltage-dependent L-type calcium channel subunit alpha-1C (Homo sapiens, UniProt Q13936); test: Displacement of [3H]diltiazem from human Cav1.2 expressed in HEK293 cells; assay type: cell-based
Method in brief: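 Cav1.2 binding assay measuring displacement of 3H-diltiazem.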

[11] = Cmax in dog at 0.38 mg/kg, iv or 1.5 mg/kg, po; assay type: ADME, organism-based, Canis lupus familiaris; conditions: in vivo
Rattus norvegicus [12] = test: Reversal of allodynia in rat spinal nerve ligation model at 10 mg/kg, po after 2 hrs; assay type: functional
Method in brief: (§3)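 L5 spinal nerve ligated and transected in rats to induce neuropathy; tactile allodynia measured with calibrated Von Frey filaments before and 1 week after surgery. Rats with significant allodynia were dosed orally and % reversal of allodynia determined at 2 and 4 h post-dose; n = 8.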

[13] = Half life in dog at 0.38 mg/kg, iv or 1.5 mg/kg, po; assay type: ADME, organism-based, Canis lupus familiaris; conditions: in vivo
Rattus norvegicus [14] = test: Blockade of spontaneous neuronal firing in rat peripheral axotomy model at 2 mg/kg, iv after 60 mins; assay type: functional; conditions: 1 h; method in brief: as §2
[15] = biological target: T1, Sodium channel protein type 9 subunit alpha; test: Binding affinity at human inactive state Nav1.7 by whole cell electrophysiology
Rattus norvegicus [16] = test: Reversal of allodynia in rat spinal nerve ligation model at 10 mg/kg, po after 4 hrs; assay type: functional; method in brief: as §3
[17] = Bioavailability in dog at 1.5 mg/kg, po; assay type: ADME, organism-based, Canis lupus familiaris; conditions: in vivo

Sequence of hERG (KCNH2) (Q12809 whole entry): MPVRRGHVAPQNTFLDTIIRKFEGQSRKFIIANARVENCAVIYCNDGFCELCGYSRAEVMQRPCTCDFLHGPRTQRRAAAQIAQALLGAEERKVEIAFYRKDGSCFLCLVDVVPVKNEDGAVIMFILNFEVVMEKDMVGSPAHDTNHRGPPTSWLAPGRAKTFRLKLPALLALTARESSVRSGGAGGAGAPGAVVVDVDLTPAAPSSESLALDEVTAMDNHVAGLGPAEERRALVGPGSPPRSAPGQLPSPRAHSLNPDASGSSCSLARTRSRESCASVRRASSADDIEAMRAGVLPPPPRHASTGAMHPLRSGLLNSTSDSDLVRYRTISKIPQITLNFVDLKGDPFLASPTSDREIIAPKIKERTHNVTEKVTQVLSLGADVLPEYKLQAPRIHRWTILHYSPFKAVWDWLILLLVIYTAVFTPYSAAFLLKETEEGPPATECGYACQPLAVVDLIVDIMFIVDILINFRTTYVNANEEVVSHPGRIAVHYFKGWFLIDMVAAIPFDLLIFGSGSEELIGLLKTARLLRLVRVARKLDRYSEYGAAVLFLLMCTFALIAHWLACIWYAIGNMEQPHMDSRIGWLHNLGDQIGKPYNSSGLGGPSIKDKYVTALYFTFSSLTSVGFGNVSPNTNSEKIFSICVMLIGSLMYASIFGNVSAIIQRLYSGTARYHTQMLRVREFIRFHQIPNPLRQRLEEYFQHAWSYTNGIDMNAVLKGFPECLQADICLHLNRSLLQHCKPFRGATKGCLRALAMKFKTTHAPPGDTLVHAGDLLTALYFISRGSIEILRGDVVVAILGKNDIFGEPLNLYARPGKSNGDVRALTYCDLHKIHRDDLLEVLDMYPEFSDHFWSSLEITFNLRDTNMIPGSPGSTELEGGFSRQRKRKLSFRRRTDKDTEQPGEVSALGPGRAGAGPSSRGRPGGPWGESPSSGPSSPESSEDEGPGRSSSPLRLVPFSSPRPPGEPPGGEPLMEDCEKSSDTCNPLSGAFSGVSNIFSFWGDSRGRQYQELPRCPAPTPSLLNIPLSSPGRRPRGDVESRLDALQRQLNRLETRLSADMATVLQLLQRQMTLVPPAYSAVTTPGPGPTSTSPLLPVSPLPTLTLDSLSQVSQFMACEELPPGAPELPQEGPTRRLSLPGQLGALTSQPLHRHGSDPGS
T1 sequence (Q15858 whole entry): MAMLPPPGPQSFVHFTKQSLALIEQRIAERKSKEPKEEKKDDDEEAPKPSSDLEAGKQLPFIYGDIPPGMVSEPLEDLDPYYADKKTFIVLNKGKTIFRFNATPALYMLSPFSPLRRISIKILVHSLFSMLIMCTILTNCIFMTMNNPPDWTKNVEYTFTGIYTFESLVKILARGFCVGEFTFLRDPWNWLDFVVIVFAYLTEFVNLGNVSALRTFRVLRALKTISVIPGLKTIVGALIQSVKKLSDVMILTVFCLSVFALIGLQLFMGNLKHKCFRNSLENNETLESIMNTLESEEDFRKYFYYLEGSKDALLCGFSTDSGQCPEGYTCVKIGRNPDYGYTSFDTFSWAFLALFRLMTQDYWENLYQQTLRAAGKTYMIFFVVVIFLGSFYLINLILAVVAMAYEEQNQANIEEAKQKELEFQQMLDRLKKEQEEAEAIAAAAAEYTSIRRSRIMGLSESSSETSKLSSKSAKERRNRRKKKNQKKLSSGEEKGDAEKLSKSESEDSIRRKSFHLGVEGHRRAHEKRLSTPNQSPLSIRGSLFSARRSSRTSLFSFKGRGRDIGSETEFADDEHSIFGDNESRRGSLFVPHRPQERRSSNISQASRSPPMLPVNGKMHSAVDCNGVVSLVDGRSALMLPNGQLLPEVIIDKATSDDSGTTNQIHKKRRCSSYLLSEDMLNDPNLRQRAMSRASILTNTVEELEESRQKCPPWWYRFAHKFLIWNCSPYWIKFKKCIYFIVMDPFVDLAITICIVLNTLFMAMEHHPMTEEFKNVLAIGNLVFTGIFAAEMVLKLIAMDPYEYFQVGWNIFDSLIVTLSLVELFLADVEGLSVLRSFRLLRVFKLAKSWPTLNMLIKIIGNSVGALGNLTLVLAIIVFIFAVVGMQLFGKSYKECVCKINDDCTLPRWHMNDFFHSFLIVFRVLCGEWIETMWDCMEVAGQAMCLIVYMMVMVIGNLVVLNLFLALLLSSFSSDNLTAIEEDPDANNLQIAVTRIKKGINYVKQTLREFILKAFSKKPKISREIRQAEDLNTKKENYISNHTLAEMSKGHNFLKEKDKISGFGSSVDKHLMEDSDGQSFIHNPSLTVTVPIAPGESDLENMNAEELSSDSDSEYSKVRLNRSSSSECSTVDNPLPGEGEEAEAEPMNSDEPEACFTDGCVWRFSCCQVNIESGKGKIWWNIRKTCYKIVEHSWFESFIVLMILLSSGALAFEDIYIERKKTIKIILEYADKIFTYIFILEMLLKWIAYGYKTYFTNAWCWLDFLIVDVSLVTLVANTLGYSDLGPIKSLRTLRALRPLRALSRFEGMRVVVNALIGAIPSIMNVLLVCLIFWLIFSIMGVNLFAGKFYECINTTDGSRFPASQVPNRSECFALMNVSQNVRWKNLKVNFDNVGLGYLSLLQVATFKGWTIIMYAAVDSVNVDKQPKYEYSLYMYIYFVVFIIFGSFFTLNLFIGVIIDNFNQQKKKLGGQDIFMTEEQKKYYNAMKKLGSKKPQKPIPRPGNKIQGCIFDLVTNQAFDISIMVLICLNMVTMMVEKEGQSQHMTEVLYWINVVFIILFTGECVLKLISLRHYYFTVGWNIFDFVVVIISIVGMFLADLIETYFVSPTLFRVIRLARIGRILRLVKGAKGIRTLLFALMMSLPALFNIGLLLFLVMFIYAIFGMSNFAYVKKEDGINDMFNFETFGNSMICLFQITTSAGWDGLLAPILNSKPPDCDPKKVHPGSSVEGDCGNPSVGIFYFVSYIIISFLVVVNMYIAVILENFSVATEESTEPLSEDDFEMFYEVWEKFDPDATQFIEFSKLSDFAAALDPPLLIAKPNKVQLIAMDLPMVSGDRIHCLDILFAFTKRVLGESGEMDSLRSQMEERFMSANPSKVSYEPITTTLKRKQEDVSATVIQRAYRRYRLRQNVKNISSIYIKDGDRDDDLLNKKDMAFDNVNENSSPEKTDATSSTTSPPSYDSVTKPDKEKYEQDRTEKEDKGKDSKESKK

Row | SMILES | IC50 [1] [nM] | inhibition at 10 µM (hERG (KCNH2)) [%] | other results
1 | CN1C(=O)[C@H](NC(=O)[C@@H](Cc2ccccc2)NC(=O)C2CC2)N=C(c2ccccc2)c2ccccc21 | > 1000 | – | –
2 | C[C@@H](NC(=O)OC(C)(C)C)C(=O)N[C@@H]1N=C(c2ccccc2)c2ccccc2N(C)C1=O | > 1000 | – | –
3 | COC(=O)N[C@H](Cc1ccccc1)C(=O)N[C@@H]1N=C(c2ccccc2)c2ccccc2N(C)C1=O | > 1000 | – | –
4 | CN1C(=O)[C@H](NC(=O)[C@@H](Cc2ccccc2)NC(=O)OCc2ccccc2)N=C(c2ccccc2)c2ccccc21 | 150 | – | –
5 | CC(C)N1C(=O)[C@H](NC(=O)[C@@H](Cc2ccccc2F)NC(=O)OC(C)(C)C)CCc2ccccc21 | 44 | 8 | clearance [2]: 41 mL/min/kg; Cmax [3]: 100 nM; inhibition at 10 µM [4]: 11%; half-life [5]: 1.5 h; bioavailability [6]: 14%
6 | CN1C(=O)[C@H](NC(=O)[C@H](NC(=O)OC(C)(C)C)c2ccccc2)N=C(c2ccccc2)c2ccccc21 | 375 | – | –
7 | CC(C)(C)OC(=O)N[C@@H](CN[C@@H]1CCc2ccccc2N(CC(F)(F)F)C1=O)Cc1ccccc1 | 885 | 79 | –
8 | CC(C)(C)OC(=O)N[C@H](Cc1ccccc1)C(=O)N[C@@H]1CCc2ccccc2N(CC2CC2)C1=O | 78 | 15 | –
9 | CC(C)N1C(=O)[C@H](NC(=O)[C@@H](Cc2c(F)cccc2C(F)(F)F)NC(=O)OC(C)(C)C)CCc2ccccc21 | 32 | 43 | clearance [2]: 32 mL/min/kg; Cmax [3]: 330 nM; inhibition at 10 µM [4]: 81%; half-life [5]: 2.5 h; bioavailability [6]: 28%
10 | CN1C(=O)[C@H](NC(=O)[C@@H](Cc2ccccc2)NS(=O)(=O)c2ccccc2)N=C(c2ccccc2)c2ccccc21 | > 1000 | – | –
11 | CN1C(=O)[C@H](NC(=O)[C@@H](Cc2ccccc2)NC(=O)OC(C)(C)C)N=C(c2ccccc2)c2ccccc21 | 125 | – | –
12 | CC(C)N1C(=O)[C@H](NC(=O)[C@H](Cc2ccccc2OC(F)(F)F)NC(=O)OC(C)(C)C)CCc2ccccc21 | 214 | 0 | –
13 | CC(C)N1C(=O)[C@H](NC(=O)[C@@H](Cc2ccccc2)NC(=O)OC(C)(C)C)CCc2ccccc21 | 45 | 6 | –
14 | CN1C(=O)[C@H](NC(=O)[C@@H](Cc2cscn2)NC(=O)OC(C)(C)C)N=C(c2ccccc2)c2ccccc21 | 684 | – | –
15 | CN1C(=O)[C@H](NC(=O)[C@@H](CCc2ccccc2)NC(=O)OC(C)(C)C)N=C(c2ccccc2)c2ccccc21 | 238 | – | –
16 | CN1C(=O)[C@H](NC(=O)[C@@H](Cc2cccnc2)NC(=O)OC(C)(C)C)N=C(c2ccccc2)c2ccccc21 | 978 | – | –
17 | CC(C)N1C(=O)[C@H](NC(=O)[C@@H](Cc2cccc(C(F)(F)F)c2)NC(=O)OC(C)(C)C)CCc2ccccc21 | 295 | 15 | inhibition at 10 µM [4]: 19%
18 | CC(C)N1C(=O)[C@H](NC(=O)[C@@H](Cc2cc(F)ccc2F)NC(=O)OC(C)(C)C)CCc2ccccc21 | 23 | 6 | inhibition at 10 µM [4]: 24%
19 | CN1C[C@H](NC(=O)[C@@H](Cc2ccccc2)NC(=O)OC(C)(C)C)CCc2ccccc21 | > 1000 | 28 | –
20 | CN1C(=O)[C@H](NC(=O)[C@@H](Cc2ccccc2)NCCC(C)(C)C)N=C(c2ccccc2)c2ccccc21 | > 1000 | – | –
21 | CN1C(=O)[C@H](NC(=O)[C@@H](Cc2ccccc2)N(C)C(=O)OC(C)(C)C)N=C(c2ccccc2)c2ccccc21 | > 1000 | – | –
22 | CC(C)N1C(=O)[C@H](NC(=O)[C@@H](Cc2c(F)cccc2F)NC(=O)OC(C)(C)C)CCc2ccccc21 | 14 | 4 | inhibition at 10 µM [4]: 36%

Row | SMILES | IC50 [1] [nM] | inhibition at 10 µM (hERG (KCNH2)) [%] | other results
23 | CC(C)N1C(=O)[C@H](NC(=O)[C@@H](Cc2ccccc2OC(F)(F)F)NC(=O)OC(C)(C)C)CCc2ccccc21 | 35 | 18 | inhibition in vivo at 2 mg/kg (Rattus norvegicus [7]): 100%; inhibition in vivo at 2 mg/kg (Rattus norvegicus [8]): 100%; clearance [2]: 24 mL/min/kg; clearance [9]: 15 mL/min/kg; IC50 [10]: 3500 nM; Cmax [3]: 300 nM; Cmax [11]: 70 nM; half-life [5]: 2.3 h; Activity (Rattus norvegicus [12]): 43%; half-life [13]: 4.2 h; inhibition in vivo at 2 mg/kg (Rattus norvegicus [14]): 93%; Ki [15]: 40 nM; bioavailability [6]: 24%; Activity (Rattus norvegicus [16]): 40%; bioavailability [17]: 9%
24 | CN1C(=O)[C@H](NC(=O)[C@@H](CC2CCCCC2)NC(=O)OC(C)(C)C)N=C(c2ccccc2)c2ccccc21 | > 1000 | – | –
25 | CN1C(=O)[C@H](NC(=O)[C@@H](Cc2ccccc2)NC(=O)C23CC4CC(CC(C4)C2)C3)N=C(c2ccccc2)c2ccccc21 | 420 | – | –
26 | CN1C(=O)[C@H](NC(=O)CCc2ccccc2)N=C(c2ccccc2)c2ccccc21 | > 1000 | – | –
27 | CN1C(=O)[C@H](NC(=O)[C@@H](Cc2ccccc2)NC(=O)C(C)(C)C)N=C(c2ccccc2)c2ccccc21 | 380 | – | –
28 | CC(C)N1C(=O)[C@H](NC(=O)[C@@H](Cc2cccc(F)c2C(F)(F)F)NC(=O)OC(C)(C)C)CCc2ccccc21 | 65 | 39 | inhibition at 10 µM [4]: 87%
29 | CN1C(=O)[C@H](NC(=O)[C@@H](Cc2ccccc2F)NC(=O)OC(C)(C)C)N=C(c2ccccc2)c2ccccc21 | 87 | – | –
30 | CN1CCCC[C@@H](NC(=O)[C@@H](Cc2ccccc2)NC(=O)OC(C)(C)C)C1=O | > 1000 | – | –
31 | CC(C)N1C(=O)[C@@H](NC(=O)[C@@H](Cc2ccccc2OC(F)(F)F)NC(=O)OC(C)(C)C)CCc2ccccc21 | 32 | 20 | clearance [2]: 55 mL/min/kg; IC50 [10]: 1730 nM; Cmax [3]: 140 nM; half-life [5]: 2.1 h; bioavailability [6]: 15%
32 | CC(C)(C)OC(=O)N[C@H](Cc1ccccc1)C(=O)N[C@@H]1CCc2ccccc2N(CC(F)(F)F)C1 | 145 | 40 | –
33 | CC(C)N1C(=O)[C@H](NC(=O)[C@@H](Cc2ccccc2C(F)(F)F)NC(=O)OC(C)(C)C)CCc2ccccc21 | 137 | 34 | clearance [2]: 50 mL/min/kg; Cmax [3]: 300 nM; half-life [5]: 2.1 h; bioavailability [6]: 35%
34 | CC(C)N1C(=O)[C@H](NC(=O)[C@@H](Cc2ccc(C(F)(F)F)cc2)NC(=O)OC(C)(C)C)CCc2ccccc21 | > 1000 | – | –
35 | CN1C(=O)[C@H](NC(=O)[C@H](N)Cc2ccccc2)N=C(c2ccccc2)c2ccccc21 | > 1000 | – | –
36 | CN1C(=O)[C@H](NC(=O)[C@@H](Cc2cnc[nH]2)NC(=O)OC(C)(C)C)N=C(c2ccccc2)c2ccccc21 | > 1000 | – | –
37 | CC(C)(C)OC(=O)N[C@H](Cc1ccccc1)C(=O)N[C@@H]1CCc2ccccc2N(CC(F)(F)F)C1=O | 150 | 16 | –
38 | CN1C(=O)[C@H](NC(=O)[C@@H](Cc2ccc(F)cc2)NC(=O)OC(C)(C)C)N=C(c2ccccc2)c2ccccc21 | 71 | – | –
39 | CN1C(=O)[C@H](NC(=O)[C@@H](Cc2ccccc2)NS(C)(=O)=O)N=C(c2ccccc2)c2ccccc21 | > 1000 | – | –
40 | CN1C(=O)[C@H](NC(=O)[C@@H](Cc2ccccc2)NC(=O)OC(C)(C)C)CCc2ccccc21 | 192 | – | –
41 | CC(C)N1C(=O)[C@H](NC(=O)[C@@H](Cc2ccc(F)cc2)NC(=O)OC(C)(C)C)CCc2ccccc21 | 98 | 0 | inhibition at 10 µM [4]: 0%
42 | CC(C)N1C(=O)[C@H](NC(=O)[C@@H](Cc2cccc(F)c2)NC(=O)OC(C)(C)C)CCc2ccccc21 | 9 | 8 | inhibition at 10 µM [4]: 0%
43 | CC(C)S(=O)(=O)N[C@H](Cc1ccccc1)C(=O)N[C@@H]1N=C(c2ccccc2)c2ccccc2N(C)C1=O | > 1000 | – | –
